Measured values published in ChEMBL document CHEMBL1165950, “Design and synthesis of new potent anticancer pyrazoles with high FLT3 kinase inhibitory selectivity” (Bioorg Med Chem, 2010).

Tests used:
Assay type in all cases: functional
SK-MEL-2 = test: Cytotoxicity against human SK-MEL-2 cells assessed as cell growth at 0.01 uM after 48 hrs by sulforhodamine B assay; settings: SK-MEL-2, 48 h, read-out: Activity
HL-60(TB) = test: Cytotoxicity against human HL-60(TB) cells assessed as cell growth at 10 uM; settings: read-out: Activity
Method in brief: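 NCI 60-cell panel screen at a single concentration of 10 µM. Cells are grown in RPMI 1640 with 5% FBS and 2 mM L-glutamine and read by SRB protein staining at 515 nm. Percent growth is measured relative to time-zero and untreated controls; inhibition % is 100 minus growth %.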

[1] = Growth inhibition of human Hs 578T cells after 48 hrs by sulforhodamine B assay
Method in brief: (§1)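 NCI 60-cell screen, five-dose mode. Cells grown in RPMI 1640 with 5% FBS and 2 mM L-glutamine and plated at 5000-40,000 cells/well according to doubling time. After 24 h preincubation, a Tz plate was TCA-fixed. Five concentrations (10-fold or 1/2 log dilutions) were applied for 48 h at 37 °C. SRB staining read at 515 nm. IC50 taken from [(Ti-Tz)/(C-Tz)]×100 = 50.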

[2] = Cytotoxicity against human Hs 578T cells assessed as cell growth at 10 uM after 48 hrs by sulforhodamine B assay; settings: read-out: Activity
SF-268 = test: Cytotoxicity against human SF268 cells assessed as cell growth at 100 nM after 48 hrs by sulforhodamine B assay; settings: SF-268, 48 h, read-out: Activity
SK-MEL-5 [3] = test: Cytotoxicity against human SK-MEL-5 cells assessed as cell growth at 10 uM; settings: read-out: Activity
Method in brief: (§2)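 NCI-60 screen: cells grown in RPMI 1640 with 5% FBS and 2 mM L-glutamine, plated at 5000–40,000 cells/well according to doubling time, and preincubated 24 h at 37 °C, 5% CO2. The single 10 µM dose (DMSO stock) was added, then incubated 48 h. Cells were TCA-fixed and stained with 0.4% SRB, read at 515 nm, and growth % calculated against time-zero and control plates.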

MDA-MB-231 [4] = test: Cytotoxicity against human MDA-MB-231 cells assessed as cell growth at 0.001 uM after 48 hrs by sulforhodamine B assay; settings: MDA-MB-231, 48 h, read-out: Activity
OVCAR-4 [5] = test: Cytotoxicity against human OVCAR4 cells assessed as cell growth at 0.01 uM after 48 hrs by sulforhodamine B assay; settings: OVCAR-4, 48 h, read-out: Activity
BT-549 [6] = test: Growth inhibition of human BT549 cells after 48 hrs by sulforhodamine B assay; settings: BT-549, 48 h
Method in brief: (§3)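 NCI five-dose SRB assay in RPMI 1640 with 5% FBS and 2 mM L-glutamine. Cells were preincubated 24 h, then exposed 48 h at 37 °C to five concentrations (10-fold or half-log serial dilutions from DMSO stocks). TCA fixation, SRB staining, and absorbance at 515 nm followed. IC50 was taken where [(Ti−Tz)/(C−Tz)]×100 = 50, with Tz as time-zero cell density.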

PC-3 = test: Cytotoxicity against human PC3 cells assessed as cell growth at 100 nM after 48 hrs by sulforhodamine B assay; settings: PC-3, 48 h, read-out: Activity
SW-620 = test: Cytotoxicity against human SW620 cells assessed as cell growth at 0.01 uM after 48 hrs by sulforhodamine B assay; settings: SW-620, 48 h, read-out: Activity
MDA-MB-468 = test: Cytotoxicity against human MDA-MB-468 cells assessed as cell growth at 0.01 uM after 48 hrs by sulforhodamine B assay; settings: MDA-MB-468, 48 h, read-out: Activity
MCF7 = test: Cytotoxicity against human MCF7 cells assessed as cell growth at 0.01 uM after 48 hrs by sulforhodamine B assay; settings: MCF7, 48 h, read-out: Activity
A498 = test: Growth inhibition of human A498 cells after 48 hrs by sulforhodamine B assay; settings: A498, 48 h; method in brief: as §3
BT-549 [7] = test: Cytotoxicity against human BT549 cells assessed as cell growth at 0.001 uM after 48 hrs by sulforhodamine B assay; settings: BT-549, 48 h, read-out: Activity
Method in brief: (§4)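 NCI-60 five-dose screen. Cells were grown in RPMI 1640 with 5% FBS and 2 mM L-glutamine, plated at 5000–40,000 cells/well and preincubated for 24 h. Time-zero plates were TCA-fixed. DMSO-solubilized drug was added at five concentrations (10-fold or ½-log serial dilutions) for 48 h at 37 °C, 5% CO2. Cells were TCA-fixed, stained with 0.4% SRB and read at 515 nm. Percent growth used time-zero, control and test absorbances.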

OVCAR-4 [8] = test: Cytotoxicity against human OVCAR4 cells assessed as cell growth at 10 uM; settings: read-out: Activity; method in brief: as §2
TK-10 = test: Growth inhibition of human TK10 cells after 48 hrs by sulforhodamine B assay; settings: TK-10, 48 h; method in brief: as §1
ACHN = test: Cytotoxicity against human ACHN cells assessed as cell growth at 10 uM after 48 hrs by sulforhodamine B assay; settings: read-out: Activity; method in brief: as §4
SNB-19 = test: Cytotoxicity against human SNB19 cells assessed as cell growth at 1 uM after 48 hrs by sulforhodamine B assay; settings: SNB-19, 48 h, read-out: Activity
K562 = test: Cytotoxicity against human K562 cells assessed as cell growth at 1 uM after 48 hrs by sulforhodamine B assay; settings: K562, 48 h, read-out: Activity
MDA-MB-231 [9] = test: Cytotoxicity against human MDA-MB-231 cells assessed as cell growth at 1 uM after 48 hrs by sulforhodamine B assay; settings: MDA-MB-231, 48 h, read-out: Activity
SF-295 = test: Cytotoxicity against human SF295 cells assessed as cell growth at 0.01 uM after 48 hrs by sulforhodamine B assay; settings: SF-295, 48 h, read-out: Activity
SK-MEL-5 [10] = test: Growth inhibition of human SK-MEL-5 cells after 48 hrs by sulforhodamine B assay; settings: SK-MEL-5, 48 h; method in brief: as §1
DU-145 = test: Growth inhibition of human DU145 cells after 48 hrs by sulforhodamine B assay; settings: DU-145, 48 h; method in brief: as §3
OVCAR-8 = test: Cytotoxicity against human OVCAR8 cells assessed as cell growth at 0.01 uM after 48 hrs by sulforhodamine B assay; settings: OVCAR-8, 48 h, read-out: Activity
LOX IMVI = test: Cytotoxicity against human LOXIMVI cells assessed as cell growth at 0.01 uM after 48 hrs by sulforhodamine B assay; settings: read-out: Activity
NCI-H23 = test: Growth inhibition of human NCI-H23 cells after 48 hrs by sulforhodamine B assay; settings: NCI-H23, 48 h; method in brief: as §1
OVCAR-4 [11] = test: Cytotoxicity against human OVCAR4 cells assessed as cell growth at 10 uM after 48 hrs by sulforhodamine B assay; settings: OVCAR-4, 48 h, read-out: Activity
[12] = read-out: LC50 (the source's name)

SMILES: COc1cc(C)cc(-c2c(-c3ccnc(-c4ccc(C(C)=O)cc4)c3)cnn2CC#N)c1
- growth at 0.01 µM (SK-MEL-2): 90%
- growth at 10 µM (HL-60(TB)): 57%
- GI50 [1]: 1.68 µM
- TGI [1]: 5.68 µM
- CC50 [1, 12]: > 100 µM
- growth at 10 µM [2]: -27%
- growth at 0.1 µM (SF-268): 85%
- growth at 10 µM (SK-MEL-5 [3]): 49.2%
- growth at 0.001 µM (MDA-MB-231 [4]): 99%
- growth at 0.01 µM (OVCAR-4 [5]): 101%
- GI50 (BT-549 [6]): 3.12 µM
- TGI (BT-549 [6]): > 100 µM
- CC50 (BT-549 [6]; [12]): > 100 µM
- growth at 0.1 µM (PC-3): 83%
- growth at 0.01 µM (SW-620): 88%
- growth at 0.01 µM (MDA-MB-468): 84%
- growth at 0.01 µM (MCF7): 92%
- GI50 (A498): 2.03 µM
- LC50 (A498): > 100 µM
- TGI (A498): > 100 µM
- growth at 0.001 µM (BT-549 [7]): 96%
- growth at 10 µM (OVCAR-4 [8]): 80.2%
- TGI (TK-10): > 100 µM
- CC50 (TK-10; [12]): > 100 µM
- growth at 10 µM (ACHN): 24%
- growth at 1 µM (SNB-19): 60%
- growth at 1 µM (K562): 4%
- growth at 1 µM (MDA-MB-231 [9]): 21%
- growth at 0.01 µM (SF-295): 98%
- GI50 (SK-MEL-5 [10]): 1.94 µM
- TGI (SK-MEL-5 [10]): 4.96 µM
- CC50 (SK-MEL-5 [10]; [12]): > 100 µM
- GI50 (DU-145): 3.42 µM
- LC50 (DU-145): > 100 µM
- TGI (DU-145): > 100 µM
- growth at 0.01 µM (OVCAR-8): 83%
- growth at 0.01 µM (LOX IMVI): 105%
- GI50 (NCI-H23): 3.9 µM
- TGI (NCI-H23): > 100 µM
- CC50 (NCI-H23; [12]): > 100 µM
- growth at 10 µM (OVCAR-4 [11]): 30%
